Experimental data collected from several papers.
Effect on: cell growth or viability

SMILES | cell line | assay | conditions | measurement | result
Cc1cc(C)cc(Nc2ccc(-c3ccc(S(N)(=O)=O)cc3)cc2)c1 | BHK-21 | MTT | 100 µM | viability | 88%
NC(=NCc1ccccc1)NC(=O)c1nc(Cl)c(N)nc1N | BHK-21 | CCK-8 | 48 h | CC50 | 44.5 µM
O=C1C(=O)c2cccnc2-c2ncccc21 | Vero | MTT | 72 h | CC50 | > 200 µM
NS(=O)(=O)c1ccc(-c2ccc(Nc3ccc(Cl)cc3)cc2)cc1 | BHK-21 | MTT | 100 µM | viability | 60%
CNC(=N)NCCC[C@H](N)C(=O)O | RAW264.7 | MTT | 250 µg/mL, 24 h, LPS-stimulated | viability | > 85%
Cc1cc(-c2ccc(/N=N/c3ccc4c(S(=O)(=O)O)cc(S(=O)(=O)O)c(N)c4c3O)c(C)c2)ccc1/N=N/c1ccc2c(S(=O)(=O)O)cc(S(=O)(=O)O)c(N)c2c1O | BHK-21 | CCK-8 | 48 h | CC50 | 242 µM
COc1cccc2c1C(=O)c1c(O)c3c(c(O)c1C2=O)C[C@@](O)(C(=O)CO)C[C@@H]3O[C@H]1C[C@H](N)[C@H](O)[C@H](C)O1 | Vero | MTT | 72 h | CC50 | 9.6 µM
CC1=NN(c2ccc(C)c(C)c2)C(=O)/C1=N\Nc1cccc(-c2cccc(C(=O)O)c2)c1O | BHK-21 | CCK-8 | 48 h | CC50 | 104 µM
COC(=O)c1ccc(Nc2ccc(-c3ccc(S(N)(=O)=O)cc3)cc2)cc1 | BHK-21 | MTT | 100 µM | viability | 68%
Nc1nc2c(ncn2COCCO)c(=O)[nH]1 | Vero | MTT | 48 h | CC50 | 320 µM
O=C(C1CCCCC1)N1CC(=O)N2CCc3ccccc3C2C1 (centres unmarked) | Vero | MTT | 72 h | CC50 | > 200 µM
